Results on six compounds are retold here after ChEMBL document CHEMBL1147959, “N- and S-alpha-l-arabinopyranosyl[1,2,4]triazolo[3,4-b][1,3,4]thiadiazoles. First synthesis and biological evaluation” (2007).

The term MIC denotes the lowest concentration that inhibits growth of the organism. Read a high MIC as a less susceptible organism.

≈ marks a conversion by molar mass, not a printed value.

Holding throughout (assay type): functional
The test system of assay [1] is Penicillium italicum. The assay can be described thus: Antifungal activity against Penicillium italicum ATCC 48114 by broth dilution method. The procedure, abridged: (§1)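 MIC by twofold serial broth dilution. Compounds were dissolved in DMSO at 1.6 mg/mL as stock. Dilutions in Mueller–Hinton broth and Sabouraud dextrose broth ran from 800 down to 0.78. Inoculated broth containing DMSO alone at the same dilutions served as control. Gentamycin and griseofulvin were the reference drugs.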

The subject of assay [2] is Staphylococcus aureus. Put plainly: Antibacterial activity against Staphylococcus aureus ATCC 25923 at 2.5 mg/mL by diffusion agar method. As to conditions: read-out: IZ. A digest of the protocol: (§2)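 Agar diffusion. Compounds and standard drugs were dissolved in DMSO at 5 mg/mL and diluted to 5, 2.5 and 1 mg/mL. Hundred microlitres of each concentration was applied. Inhibition was scored against the control: 0.1–0.5 cm beyond control = +, 0.6–1.0 cm = ++, 1.0–1.5 cm = +++, 0 = not detected.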

The test system of assay [3] is Aspergillus fumigatus. The assay can be described thus: Antifungal activity against Aspergillus fumigatus ATCC 96918 at 2.5 mg/mL by diffusion agar method. As to conditions: read-out: IZ. A digest of the protocol: as §2
The subject of assay [4] is Escherichia coli. Put plainly: Antibacterial activity against Escherichia coli ATCC 23556 by broth dilution method. A digest of the protocol:
as §1

The test system of assay [5] is Staphylococcus aureus. The assay can be described thus: Antibacterial activity against Staphylococcus aureus ATCC 25923 by broth dilution method. A digest of the protocol: as §1
Assay [6] has as its system Penicillium italicum. The assay can be described thus: Antifungal activity against Penicillium italicum ATCC 48114 at 5 mg/mL by diffusion agar method. As to conditions: read-out: IZ. A digest of the protocol:
as §2

Assay [7] relates to Penicillium italicum. Put plainly: Antifungal activity against Penicillium italicum ATCC 48114 at 2.5 mg/mL by diffusion agar method. Conditions: read-out: IZ. A digest of the protocol:
as §2

Assay [8] has as its system Bacillus subtilis. The assay can be described thus: Antibacterial activity against Bacillus subtilis ATCC 6633 at 1 mg/mL by diffusion agar method. As to conditions: read-out: IZ. The procedure, abridged: as §2
The test system of assay [9] is Escherichia coli. Put plainly: Antibacterial activity against Escherichia coli ATCC 23556 at 5 mg/mL by diffusion agar method. As to conditions: read-out: IZ. A digest of the protocol: as §2
The subject of assay [10] is Pseudomonas aeruginosa. Put plainly: Antibacterial activity against Pseudomonas aeruginosa ATCC 10145 by broth dilution method. The procedure, abridged:
(§3)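 MIC by twofold serial broth dilution. Compounds were dissolved in DMSO as a 1.6 mg/mL stock and diluted in Mueller-Hinton broth or Sabouraud dextrose broth to 800, 400, 200, 100, 50, 25, 12.5, 6.25, 3.12, 1.56 and 0.78. A control of inoculated broth with DMSO alone at the same dilutions was included. Gentamycin and griseofulvin served as reference drugs.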
(Dilution methods test growth across graded concentrations, often in twofold steps.)

The subject of assay [11] is Pseudomonas aeruginosa. The assay can be described thus: Antibacterial activity against Pseudomonas aeruginosa ATCC 10145 at 1 mg/mL by diffusion agar method. As to conditions: read-out: IZ. The procedure, abridged: as §2
For assay [12], the system named is Escherichia coli. The assay can be described thus: Antibacterial activity against Escherichia coli ATCC 23556 at 2.5 mg/mL by diffusion agar method. Conditions: read-out: IZ. The procedure, abridged: as §2
The test system of assay [13] is Aspergillus fumigatus. Put plainly: Antifungal activity against Aspergillus fumigatus ATCC 96918 by broth dilution method. The procedure, abridged: as §1
The test system of assay [14] is Staphylococcus aureus. Put plainly: Antibacterial activity against Staphylococcus aureus ATCC 25923 at 1 mg/mL by diffusion agar method. As to conditions: read-out: IZ. A digest of the protocol:
as §2

Assay [15] relates to Staphylococcus aureus. The assay can be described thus: Antibacterial activity against Staphylococcus aureus ATCC 25923 at 5 mg/mL by diffusion agar method. Conditions: read-out: IZ. A digest of the protocol: as §2
Assay [16] has as its system Bacillus subtilis. The assay can be described thus: Antibacterial activity against Bacillus subtilis ATCC 6633 at 2.5 mg/mL by diffusion agar method. As to conditions: read-out: IZ. The procedure, abridged: as §2
For assay [17], the system named is Syncephalastrum racemosum. The assay can be described thus: Antifungal activity against Syncephalastrum racemosum ATCC 18192 at 2.5 mg/mL by diffusion agar method. As to conditions: read-out: IZ. The procedure, abridged: as §2
Assay [18] deals with Pseudomonas aeruginosa. The assay can be described thus: Antibacterial activity against Pseudomonas aeruginosa ATCC 10145 at 5 mg/mL by diffusion agar method. Conditions: read-out: IZ. The procedure, abridged:
as §2

Assay [19] has as its system Aspergillus fumigatus. The assay can be described thus: Antifungal activity against Aspergillus fumigatus ATCC 96918 at 5 mg/mL by diffusion agar method. As to conditions: read-out: IZ. A digest of the protocol:
as §2

Assay [20] deals with Bacillus subtilis. Put plainly: Antibacterial activity against Bacillus subtilis ATCC 6633 at 5 mg/mL by diffusion agar method. As to conditions: read-out: IZ. The procedure, abridged:
as §2

Assay [21] concerns Aspergillus fumigatus. The assay can be described thus: Antifungal activity against Aspergillus fumigatus ATCC 96918 at 1 mg/mL by diffusion agar method. As to conditions: read-out: IZ. A digest of the protocol:
as §2

The subject of assay [22] is Syncephalastrum racemosum. The assay can be described thus: Antifungal activity against Syncephalastrum racemosum ATCC 18192 by broth dilution method. A digest of the protocol:
as §1

Assay [23] relates to Pseudomonas aeruginosa. Put plainly: Antibacterial activity against Pseudomonas aeruginosa ATCC 10145 at 2.5 mg/mL by diffusion agar method. As to conditions: read-out: IZ. The procedure, abridged: as §2
The subject of assay [24] is Syncephalastrum racemosum. The assay can be described thus: Antifungal activity against Syncephalastrum racemosum ATCC 18192 at 5 mg/mL by diffusion agar method. Conditions: read-out: IZ. The procedure, abridged: as §2
Assay [25] concerns Bacillus subtilis. Put plainly: Antibacterial activity against Bacillus subtilis ATCC 6633 by broth dilution method. The procedure, abridged: as §3
Assay [26] deals with Penicillium italicum. The assay can be described thus: Antifungal activity against Penicillium italicum ATCC 48114 at 1 mg/mL by diffusion agar method. As to conditions: read-out: IZ. A digest of the protocol:
as §2

For assay [27], the system named is Syncephalastrum racemosum. The assay can be described thus: Antifungal activity against Syncephalastrum racemosum ATCC 18192 at 1 mg/mL by diffusion agar method. As to conditions: read-out: IZ. The procedure, abridged: as §2
Assay [28] has as its system Candida albicans. Put plainly: Antimicrobial activity against Candida albicans ATCC 14053 at 5 mg/mL by diffusion agar method. Conditions: read-out: IZ. The procedure, abridged: as §2
Assay [29] deals with Candida albicans. The assay can be described thus: Antimicrobial activity against Candida albicans ATCC 14053 at 1 mg/mL by diffusion agar method. As to conditions: read-out: IZ. A digest of the protocol:
as §2

In assay [30] the test system is Escherichia coli. Put plainly: Antibacterial activity against Escherichia coli ATCC 23556 at 1 mg/mL by diffusion agar method. As to conditions: read-out: IZ. A digest of the protocol:
as §2

Assay [31] relates to Candida albicans. Put plainly: Antimicrobial activity against Candida albicans ATCC 14053 at 2.5 mg/mL by diffusion agar method. Conditions: read-out: IZ. The procedure, abridged:
as §2

The test system of assay [32] is Candida albicans. Put plainly: Antimicrobial activity against Candida albicans ATCC 14053 by broth dilution method. The procedure, abridged: as §1

`CC(=O)O[C@@H]1[C@@H](OC(C)=O)[C@H](Sc2nnc3sc(-c4ccc(Cl)cc4)nn23)OC[C@@H]1OC(C)=O`: the minimal inhibitory concentration (MIC) turned out to be 1600 µg/mL (≈ 3040 µM) in the assay on Penicillium italicum [1]; 1600 µg/mL (≈ 3040 µM) against Escherichia coli [4]; 25 µg/mL (≈ 47.4 µM) in the assay with Staphylococcus aureus [5]; 12.5 µg/mL (≈ 23.7 µM) against Pseudomonas aeruginosa [10]; 25 µg/mL (≈ 47.4 µM) in the assay with Aspergillus fumigatus [13]; 1600 µg/mL (≈ 3040 µM) in [22]. Also, in the assay on Bacillus subtilis [25], the minimum inhibitory concentration (MIC) is 25 µg/mL (≈ 47.4 µM). The zone of inhibition at 2500 µg/mL (in the assay on Staphylococcus aureus [2]; with Aspergillus fumigatus [3]; in the assay on Penicillium italicum [7]; in the assay with Escherichia coli [12]; in the assay on Bacillus subtilis [16]; in [17]) was 1 mm each time. In the assay with Pseudomonas aeruginosa [23], the zone of inhibition at 2500 µg/mL was 1 mm. For the same compound, the zone of inhibition at 5000 µg/mL with Penicillium italicum [6], in the assay on Escherichia coli [9], in the assay on Staphylococcus aureus [15], in the assay on Pseudomonas aeruginosa [18], in the assay with Aspergillus fumigatus [19] and in the assay on Bacillus subtilis [20] was 1 mm in each case. For the same compound, the zone of inhibition at 5000 µg/mL in [24] was 1 mm. Moreover, the zone of inhibition at 1000 µg/mL in the assay on Bacillus subtilis [8], in the assay with Pseudomonas aeruginosa [11], in the assay with Staphylococcus aureus [14] and in the assay with Aspergillus fumigatus [21] was 1 mm each time.

Regarding `CC(=O)O[C@@H]1[C@@H](OC(C)=O)[C@H](n2nc3sc(-c4ccc(Cl)cc4)nn3c2=S)OC[C@@H]1OC(C)=O`, the MIC in the assay on Penicillium italicum [1], in the assay with Escherichia coli [4] and in the assay on Staphylococcus aureus [5] was over 1600 µg/mL in each case. Further, the zone of inhibition at 5000 µg/mL with Penicillium italicum [6], in the assay with Escherichia coli [9] and in the assay on Staphylococcus aureus [15] was 1 mm each time.

With `CN(C/C=C/C#CC(C)(C)C)Cc1cccc2ccccc12` [TERBINAFINE], the zone of inhibition at 2500 µg/mL (with Aspergillus fumigatus [3]; with Penicillium italicum [7]; in assay [17]) was 10 mm each time. Also, the zone of inhibition at 5000 µg/mL (in the assay on Penicillium italicum [6]; in the assay on Aspergillus fumigatus [19]; in [24]) was 10 mm throughout. In addition, the zone of inhibition at 1000 µg/mL worked out at 6 mm in the assay on Penicillium italicum [26], 10 mm in assay [27] and 6 mm in the assay on Aspergillus fumigatus [21].

For the compound `O=C(N[C@H](CO)[C@H](O)c1ccc([N+](=O)[O-])cc1)C(Cl)Cl` [CHLORAMPHENICOL], the zone of inhibition at 2500 µg/mL in the assay on Staphylococcus aureus [2] came out at 6 mm; in the assay on Escherichia coli [12] it was 6 mm; in the assay on Bacillus subtilis [16] it was 10 mm; in the assay with Pseudomonas aeruginosa [23], 10 mm; in the assay on Candida albicans [31], 6 mm. In addition, the zone of inhibition at 5000 µg/mL in the assay with Candida albicans [28] was determined as 6 mm; with Escherichia coli [9] it was 6 mm; with Staphylococcus aureus [15], 6 mm; in the assay with Pseudomonas aeruginosa [18] it was 10 mm; with Bacillus subtilis [20] it was 10 mm. Besides, the zone of inhibition at 1000 µg/mL with Candida albicans [29], in the assay with Bacillus subtilis [8], in the assay on Escherichia coli [30], with Pseudomonas aeruginosa [11] and in the assay on Staphylococcus aureus [14] was 6 mm in each case.

Take `COC1=CC(=O)C[C@@H](C)[C@]12Oc1c(Cl)c(OC)cc(OC)c1C2=O` [GRISEOFULVIN]: the MIC (in the assay with Penicillium italicum [1]; with Candida albicans [32]; against Aspergillus fumigatus [13]; in assay [22]) was 50 µg/mL (≈ 142 µM) in each case.

With GENTAMICIN, the MIC is 12.5 µg/mL against Escherichia coli [4], 3.12 µg/mL in the assay with Staphylococcus aureus [5], 12.5 µg/mL against Pseudomonas aeruginosa [10] and 1.56 µg/mL in the assay on Bacillus subtilis [25].
